Data set [1] has as its target T1, Aldo-keto reductase family 1 member A1 (Homo sapiens) (UniProt P14550).
T1 sequence (whole entry): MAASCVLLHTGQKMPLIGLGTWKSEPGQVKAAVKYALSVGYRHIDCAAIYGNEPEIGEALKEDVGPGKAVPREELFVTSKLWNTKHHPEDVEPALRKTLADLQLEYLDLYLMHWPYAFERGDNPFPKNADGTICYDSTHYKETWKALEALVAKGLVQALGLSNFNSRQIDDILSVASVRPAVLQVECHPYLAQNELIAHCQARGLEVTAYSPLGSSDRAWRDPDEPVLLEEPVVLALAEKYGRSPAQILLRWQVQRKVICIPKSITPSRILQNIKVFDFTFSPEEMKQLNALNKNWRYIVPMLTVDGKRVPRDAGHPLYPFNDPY
The data set is described as follows: Binding affinity to C-terminal 6His-tagged human recombinant SCoR2 AKR1A1 expressed in Escherichia coli BL21-CodonPlus competent cells assessed as thermal stability by measuring melting temperature at +/- 250 uM preincubated for 15 mins with NADPH followed by compound addition and measured after 30 mins by SYPRO orange dye based DSF analysis (reference value: 51.4 degreeC). A digest of the protocol:
(§1)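 5 μM protein with or without 250 μM NADPH or NADP⁺ and 250 μM inhibitor; cofactor preincubated 15 min, then inhibitor 30 min at room temperature. 10X SYPRO Orange added; temperature ramped 25–70°C in 0.3°C steps. DMSO-matched controls (1%); duplicates.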

Data set [2] has as its target T1, Aldo-keto reductase family 1 member A1 (Homo sapiens). As to the kind of experiment: Binding affinity to C-terminal 6His-tagged human recombinant SCoR2 AKR1A1 expressed in Escherichia coli BL21-CodonPlus competent cells assessed as melting temperature at +/- 250 uM incubated for 45 mins by SYPRO orange dye based DSF analysis (reference value: 48.3 degreeC). A digest of the protocol:
as §1
On the technique in general: DSF heats the sample and reads unfolding from a dye or from intrinsic fluorescence.

Data set [3] is described as follows: Drug uptake in mouse serum at 120 mg/kg body weight, ip measured at 24 hrs post injection by HPLC/mass spectrometry analysis. It is filed as ADME, organism-based. The following applies: in vivo. The method in brief: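 Serum collected 24 h after i.p. injection; compound level measured by HPLC/mass spectrometry.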
In data set [4] the test system is Mus musculus. The data set is described as follows: In vivo inhibition of SCoR2 in C57BL/6J mouse assessed as reduction in SNO-CoA metabolic activity in brain at 120 mg/kg body weight, ip administered as single dose into abdomen measured after 18 hrs. Type of data set: functional, organism-based. The method in brief:
(§2)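 Single i.p. injection into the mouse abdomen, DMSO vehicle; organs collected 18 h later. Tissues homogenized in 50 mM phosphate pH 7.0, 150 mM NaCl, EDTA/DTPA, then clarified; lysate started reactions with 200 μM SNO-CoA and 100 μM NADPH, 2 min, NADPH loss monitored, in triplicate. Compared with vehicle and SCoR2−/− kidneys.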

Data set [5] relates to Mus musculus. As to the kind of experiment: In vivo inhibition of SCoR2 in C57BL/6J mouse assessed as reduction in SNO-CoA metabolic activity in heart at 120 mg/kg body weight, ip administered as single dose into abdomen measured after 18 hrs. It is filed as functional, organism-based. A digest of the protocol: as §2
The subject of data set [6] is Mus musculus. As to the kind of experiment: In vivo inhibition of SCoR2 in C57BL/6J mouse assessed as reduction in SNO-CoA metabolic activity in lung at 120 mg/kg body weight, ip administered as single dose into abdomen measured after 18 hrs. It is filed as functional, organism-based. The method in brief:
as §2

For data set [7], the system named is Mus musculus. The data set is described as follows: In vivo inhibition of SCoR2 in C57BL/6J mouse assessed as reduction in SNO-CoA metabolic activity in liver at 120 mg/kg body weight, ip administered as single dose into abdomen measured after 18 hrs. Type of data set: functional, organism-based. A digest of the protocol: as §2
Data set [8] has as its system Mus musculus. As to the kind of experiment: In vivo inhibition of AKR1B1 in mouse assessed as reduction in methyl glyoxylate metabolic activity in kidneys at 120 mg/kg body weight, ip administered as single dose into abdomen measured after 18 hrs. Type of data set: functional, organism-based.
Data set [9] can be described thus: In vivo inhibition of SCoR2 in C57BL/6J mouse assessed as reduction in SNO-CoA metabolic activity in kidneys at 120 mg/kg body weight, ip administered as single dose into abdomen measured after 18 hrs relative to control. It is filed as functional. A digest of the protocol: as §2
The target of data set [10] is T2, Aldo-keto reductase family 1 member A1 (Homo sapiens, UniProt P14550).
T2 sequence (P14550 whole entry): T1 sequence (whole entry)
The data set is described as follows: Inhibition of C-terminal 6His-tagged human recombinant SCoR2 AKR1A1 expressed in Escherichia coli BL21-CodonPlus competent cells using SNO-CoA as substrate incubated for 2 mins in presence of NADPH. The method in brief:
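Purified enzyme at 200 nM (SCoR2 with 100 μM SNO-CoA; AKR1B1 with 100 μM methylglyoxylate) in 50 mM phosphate pH 7.0 with serial inhibitor dilutions; started with 100 μM NADPH, 2 min. Rate from 340 nm decrease, normalized to 20 nM protein activity; IC50 fitted, n=3. Selectivity taken as AKR1B1/SCoR2 IC50 ratio.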

For another data set, the system named is Kidney. The data set is described as follows: Effect on SCoR2 protein expression in kidney of ischemia/reperfusion induced acute kidney injury mouse model at 120 mg/kg, ip pretreated for 18 hrs followed by kidney injury surgery and measured after 24 hrs by Western blot analysis. It is filed as functional, organism-based. The note with it: time 42.0 hrs. The method in brief: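 Mice given 120 mg/kg i.p. 18 h before I/R surgery; kidneys collected 24 h post-surgery. SCoR2 protein measured by western blot (4–20% gels, overnight primary antibody at 4°C, HRP secondary, ECL) and quantified; n=6, DMSO controls.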

In data set [11] the test system is Mus musculus. As to the kind of experiment: Protection against ischemia/reperfusion induced acute kidney injury in mouse assessed as reduction in blood urea nitrogen level at 120 mg/kg, ip pretreated for 18 hrs followed by kidney injury surgery and measured after 24 hrs. It is filed as functional, organism-based. The note with it: time 42.0 hrs. A digest of the protocol:
(§3)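 Male mice (9–11 weeks, 25–28 g) given i.p. dose 18 h before ischemia–reperfusion AKI surgery under isoflurane; serum taken 24 h after reperfusion. Creatinine and BUN measured by a clinical laboratory; DMSO-treated controls.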

Data set [12] relates to Mus musculus. As to the kind of experiment: Protection against ischemia/reperfusion induced acute kidney injury in mouse assessed as reduction in serum creatinine level at 120 mg/kg, ip pretreated for 18 hrs followed by kidney injury surgery and measured after 24 hrs. Type of data set: functional, organism-based. The note with it: time 42.0 hrs. A digest of the protocol:
as §3

The nature of data set [13]: Renal toxicity in mouse assessed as effect on anatomy of medulla at 120 mg/kg, ip treated for 18 hrs under basal conditions by H and E staining based analysis. The following applies: in vivo. Type of data set: organism-based. The method in brief:
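Sham-operated mice given 120 mg/kg i.p. or vehicle; kidney cortex and medulla examined by H&E staining.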

Data set [14] concerns Mus musculus. As to the kind of experiment: Protection against ischemia/reperfusion induced acute kidney injury in mouse assessed as reduction in tubular lysis at 120 mg/kg, ip pretreated for 18 hrs followed by kidney injury surgery and measured after 24 hrs by H and E staining based analysis. Type of data set: functional, organism-based. The note with it: time 42.0 hrs. The method in brief:
(§4)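 Mice dosed i.p. 120 mg/kg 18 h before I/R surgery, kidneys harvested 24 h later, H&E-stained. Tubular lysis, brush-border loss and luminal debris scored 0–2 over more than five fields per animal; n=5 mice per group, vehicle controls.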

Data set [15] has as its system Mus musculus. The data set is described as follows: Protection against ischemia/reperfusion induced acute kidney injury in mouse assessed as reduction in loss of brush borders at 120 mg/kg, ip pretreated for 18 hrs followed by kidney injury surgery and measured after 24 hrs by H and E staining based analysis. Type of data set: functional, organism-based. The note with it: time 42.0 hrs. A digest of the protocol:
as §4

The test system of data set [16] is Mus musculus. The data set is described as follows: Protection against ischemia/reperfusion induced acute kidney injury in mouse assessed as reduction in PKM2 activity in kidney at 120 mg/kg, ip pretreated for 18 hrs followed by kidney injury surgery and measured after 24 hrs by colorimetric pyruvate kinase activity assay. The note with it: time 42.0 hrs.

Activity calls are given as the source filed them. No cut-off for these calls is given here.

In general, Tm refers to the temperature at the midpoint of the melting transition. The term inhibition in vivo denotes how much of the control response was suppressed. What is called IC50 is the concentration that inhibits the measured activity by half. On to `O=C1NC(=O)C2(N1)c1ccccc1-c1ccc(C3CC3)cc12` (configuration not stated), for which the results for the Tm in data set [1] and in data set [2] were 53.4 °C and 46.6 °C, respectively. Moreover, the Drug uptake entry in [3] is given as “Active”. Besides, the inhibition result in the data set with Mus musculus [4] and in the data set with Mus musculus [8] was “inactive” in each case. Further, the inhibition entry with Mus musculus [5], with Mus musculus [6] and with Mus musculus [7] was “Active” in each case. In [9], the inhibition in vivo at 120 mg/kg stood at 80%. In addition, the IC50 in data set [10] worked out at 0.093 µM. The outcome in the data set on Kidney was inactive. The result in the data set with Mus musculus [11], in the data set on Mus musculus [12], in the data set with Mus musculus [14], in the data set with Mus musculus [15] and in the data set on Mus musculus [16] was Active. In data set [13], the Activity result was “Non-Toxic”.

The values above are taken from ChEMBL document CHEMBL5338743, “Identification of a Selective SCoR2 Inhibitor That Protects Against Acute Kidney Injury” (J Med Chem, 2023).
